Experimental findings from ChEMBL document CHEMBL1287785, “Synthesis and in vitro evaluation of novel coumarin-chalcone hybrids as potential anticancer agents” (Bioorg Med Chem Lett, 2010) are described below.

pIC50: −log10 of the molar value.

By pIC50 is commonly meant −log10 of the IC50, conventionally taken in molar units.

Common to all, as to assay type: functional, cell-based
The subject of one experiment is KB. In words: Cytotoxicity against human KB cells after 48 hrs by sulforhodamine B assay. Particulars: for pIC50: Homo sapiens, KB, 48 h, read-out: IC50; for IC50: kb. A digest of the protocol: (§1)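 Cells kept below passage 15 in recommended medium with 10% FBS, gentamycin and amphotericin B, 37 °C, 5% CO₂. Seeded at 1 × 10⁴ cells/well overnight, then given serial two-fold dilutions (100 to 1.6) for 48 h, with untreated controls. Fixed in ice-cold 50% TCA, stained with 0.4% SRB in 1% acetic acid, read at 540 nm. IC₅₀ from dose–response curves of % growth inhibition.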

For another experiment, the system named is C-33-A. As to the kind of experiment: Cytotoxicity against human C33A cells after 48 hrs by sulforhodamine B assay. Particulars: for pIC50: Homo sapiens, C-33-A, 48 h, read-out: IC50; for IC50: c-33-a; call rule not given here. The method, boiled down:
as §1

The test system of the next experiment is MCF7. In words: Cytotoxicity against human MCF7 cells after 48 hrs by sulforhodamine B assay. The note with it: for pIC50: Homo sapiens, MCF7, 48 h, read-out: IC50; for IC50: mcf7. A digest of the protocol: as §1
A further experiment has as its system A549. As to the kind of experiment: Cytotoxicity against human A549 cells after 48 hrs by sulforhodamine B assay. Particulars: for pIC50: Homo sapiens, A549, 48 h, read-out: IC50; for IC50: a549. The method, boiled down: as §1
(In general: The SRB assay estimates cell density from bound dye.)

The subject of the next experiment is NIH3T3. As to the kind of experiment: Cytotoxicity against mouse NIH/3T3 cells after 48 hrs by sulforhodamine B assay. The note with it: for pIC50: Mus musculus, NIH3T3, 48 h, read-out: IC50; for IC50: nih3t3. The method, boiled down: as §1

With `COC(=O)c1cc2cc(C=O)c3ccccc3c2oc1=O`, the pIC50 with KB is 4.24; with C-33-A, 4.52; with MCF7, 4.21; in the experiment on A549, 4.12; in the experiment on NIH3T3 it was 4.18.

On to `CC(=O)c1cc2cc(/C=C/C(=O)c3ccccc3)c3ccccc3c2oc1=O`, for which the IC50 result with KB, in the experiment on C-33-A, with MCF7, with A549 and with NIH3T3 was “Not Active” in each case.

On to `CCOC(=O)c1cc2cc(C=O)cc(C(C)CC)c2oc1=O` (configuration not stated), for which the figures for the pIC50 in the experiment with KB and in the experiment on C-33-A were 3.88 and 4.19, respectively. Also, the IC50 entry with NIH3T3 is on record as “Not Active”.

As to `CCOC(=O)c1cc2cc(/C=C/C(=O)c3ccc(Cl)cc3)c3ccccc3c2oc1=O`, the IC50 entry with KB, in the experiment with C-33-A, in the experiment on MCF7, with A549 and with NIH3T3 was “Not Active” throughout.

Turning to `COC(=O)c1cc2cc(/C=C/C(=O)c3ccc(Cl)cc3)c3ccccc3c2oc1=O`, the IC50 entry in the experiment with KB, in the experiment with C-33-A, in the experiment with MCF7, in the experiment with A549 and in the experiment with NIH3T3 was “Not Active” throughout.

As to `CC(=O)c1cc2cc(/C=C/C(=O)c3ccc(C)cc3)c3ccccc3c2oc1=O`, the IC50 result in the experiment on KB, in the experiment with C-33-A, in the experiment on MCF7, in the experiment on A549 and in the experiment on NIH3T3 was “Not Active” in each case.

Regarding `CCOC(=O)c1cc2cc(/C=C/C(=O)c3ccc(C)cc3)cc(C(C)CC)c2oc1=O` (configuration not stated), the pIC50 in the experiment with KB is 4.75; in the experiment with C-33-A, 5.44; in the experiment on MCF7, 4.09; with A549, 4.48. The IC50 entry in the experiment on NIH3T3 is recorded as “Not Active”.

Turning to `CC(=O)c1cc2cc(/C=C/C(=O)c3ccc(Cl)cc3)c3ccccc3c2oc1=O`, the IC50 entry in the experiment with KB, in the experiment with C-33-A, in the experiment with MCF7, with A549 and with NIH3T3 was “Not Active” each time.

Turning to `CCOC(=O)c1cc2cc(/C=C/C(=O)c3ccccc3)cc(C(C)CC)c2oc1=O` (configuration not stated), the pIC50 in the experiment with KB is 4.98; with C-33-A, 5.09; in the experiment on MCF7 it was 4.06; in the experiment on A549, 4.89. Further, the IC50 result in the experiment on NIH3T3 is “Not Active”.

Take `CCOC(=O)c1cc2cc(/C=C/C(=O)c3ccccc3)c3ccccc3c2oc1=O`: the IC50 result in the experiment with KB, in the experiment with C-33-A, in the experiment with MCF7, in the experiment with A549 and with NIH3T3 was “Not Active” each time.

For `CCC(C)c1cc(C=O)cc2cc(C(C)=O)c(=O)oc12` (configuration not stated), the figures for the pIC50 in the experiment on KB, with C-33-A and with MCF7 were 3.75, 4.15 and 3.85, respectively. Further, the IC50 entry in the experiment with A549 and in the experiment on NIH3T3 was “Not Active” each time.

`CCC(C)c1cc(/C=C/C(=O)c2ccccc2)cc2cc(C(=O)OC)c(=O)oc12` (configuration not stated): the pIC50 in the experiment with KB was 4.87; with C-33-A, 5.20; with MCF7, 4.94; with A549, 4.97. In addition, in the experiment on NIH3T3, the IC50 result was “Not Active”.

`CCC(C)c1cc(C=O)cc2cc(C(=O)OC)c(=O)oc12` (configuration not stated): the values for the pIC50 in the experiment with KB and in the experiment with C-33-A were 3.84 and 4.06, respectively. For the same compound, the IC50 entry in the experiment with MCF7, with A549 and with NIH3T3 was “Not Active” in each case.

For `COc1cccc2c1C(=O)c1c(O)c3c(c(O)c1C2=O)C[C@@](O)(C(=O)CO)C[C@@H]3O[C@H]1C[C@H](N)[C@H](O)[C@H](C)O1` [DOXORUBICIN], the pIC50 was 6.66 in the experiment on KB, 6.09 with C-33-A, 6.21 in the experiment with MCF7 and 6.28 in the experiment on A549.

`COC(=O)c1cc2cc(/C=C/C(=O)c3ccc(C)cc3)c3ccccc3c2oc1=O`: the pIC50 with KB was 4.15; in the experiment with C-33-A, 4.28; with MCF7, 3.93. Moreover, the IC50 result in the experiment with A549 and in the experiment on NIH3T3 was “Not Active” each time.

`COC(=O)c1cc2cc(/C=C/C(=O)c3ccccc3)c3ccccc3c2oc1=O`: the pIC50 in the experiment with KB is 4.04; in the experiment with C-33-A, 4.20; with MCF7 it was 3.99. Further, the IC50 entry with A549 and in the experiment on NIH3T3 was “Not Active” each time.

In the case of `CCC(C)c1cc(/C=C/C(=O)c2ccc(Cl)cc2)cc2cc(C(C)=O)c(=O)oc12` (configuration not stated), the IC50 result in the experiment on KB, in the experiment on C-33-A, with MCF7, in the experiment with A549 and with NIH3T3 was “Not Active” each time.

`CCOC(=O)c1cc2cc(C=O)c3ccccc3c2oc1=O`: the pIC50 with KB is 3.91; in the experiment on C-33-A, 4.03; in the experiment with MCF7, 3.81. Also, the IC50 entry with A549 and in the experiment on NIH3T3 was “Not Active” in each case.

As for `CCOC(=O)c1cc2cc(/C=C/C(=O)c3ccc(Cl)cc3)cc(C(C)CC)c2oc1=O` (configuration not stated), the pIC50 in the experiment with KB was 4.84; in the experiment with C-33-A, 5.34; in the experiment with MCF7, 4.96; in the experiment with A549, 4.89; with NIH3T3 it was 4.42.

As to `CCC(C)c1cc(/C=C/C(=O)c2ccc(Cl)cc2)cc2cc(C(=O)OC)c(=O)oc12` (configuration not stated), the pIC50 is 4.55 in the experiment with KB; 5.23 in the experiment with C-33-A; 4.97 in the experiment on MCF7; 4.78 in the experiment on A549; 4.37 in the experiment on NIH3T3.

Consider `CCOC(=O)c1cc2cc(/C=C/C(=O)c3ccc(C)cc3)c3ccccc3c2oc1=O`, for which the IC50 result with KB, in the experiment with C-33-A, with MCF7, in the experiment with A549 and in the experiment on NIH3T3 was “Not Active” each time.

Take `CC(=O)c1cc2cc(C=O)c3ccccc3c2oc1=O`: the figures for the pIC50 in the experiment on KB, in the experiment with C-33-A and in the experiment with MCF7 were 3.96, 4.14 and 3.83, respectively. Moreover, the IC50 entry in the experiment with A549 and in the experiment on NIH3T3 was “Not Active” each time.
